Legend:
[1] = biological target: 5-hydroxytryptamine receptor 2A (Rattus norvegicus) (UniProt P14842); experiment: Displacement of [3H]ketanserin from Sprague-Dawley rat brain cortex serotonin 5-HT2A receptor at 0.0000001 uM after 15 mins by liquid scintillation counting
[2] = biological target: T1, Adrenergic receptor alpha-1 (Rattus norvegicus, UniProt P15823+P23944+P43140); experiment: Displacement of [3H]prazosin from rat brain cortex adrenergic alpha1 receptor after 30 mins by liquid scintillation counting
T1 sequence (P15823 whole entry): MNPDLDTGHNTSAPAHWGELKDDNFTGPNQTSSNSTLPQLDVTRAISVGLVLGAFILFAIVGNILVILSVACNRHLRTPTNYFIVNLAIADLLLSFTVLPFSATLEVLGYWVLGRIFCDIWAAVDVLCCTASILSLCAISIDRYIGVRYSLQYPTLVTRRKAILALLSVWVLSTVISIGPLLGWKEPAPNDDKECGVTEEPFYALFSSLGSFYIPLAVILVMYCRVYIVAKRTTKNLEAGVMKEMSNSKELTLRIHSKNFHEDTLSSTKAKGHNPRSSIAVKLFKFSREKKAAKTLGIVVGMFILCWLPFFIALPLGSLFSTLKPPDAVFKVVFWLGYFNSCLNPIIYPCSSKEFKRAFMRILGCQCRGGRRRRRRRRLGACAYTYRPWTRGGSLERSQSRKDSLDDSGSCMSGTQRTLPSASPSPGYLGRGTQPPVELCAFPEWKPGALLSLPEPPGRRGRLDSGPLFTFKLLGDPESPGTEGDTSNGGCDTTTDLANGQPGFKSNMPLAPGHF
T1 sequence (P23944 whole entry): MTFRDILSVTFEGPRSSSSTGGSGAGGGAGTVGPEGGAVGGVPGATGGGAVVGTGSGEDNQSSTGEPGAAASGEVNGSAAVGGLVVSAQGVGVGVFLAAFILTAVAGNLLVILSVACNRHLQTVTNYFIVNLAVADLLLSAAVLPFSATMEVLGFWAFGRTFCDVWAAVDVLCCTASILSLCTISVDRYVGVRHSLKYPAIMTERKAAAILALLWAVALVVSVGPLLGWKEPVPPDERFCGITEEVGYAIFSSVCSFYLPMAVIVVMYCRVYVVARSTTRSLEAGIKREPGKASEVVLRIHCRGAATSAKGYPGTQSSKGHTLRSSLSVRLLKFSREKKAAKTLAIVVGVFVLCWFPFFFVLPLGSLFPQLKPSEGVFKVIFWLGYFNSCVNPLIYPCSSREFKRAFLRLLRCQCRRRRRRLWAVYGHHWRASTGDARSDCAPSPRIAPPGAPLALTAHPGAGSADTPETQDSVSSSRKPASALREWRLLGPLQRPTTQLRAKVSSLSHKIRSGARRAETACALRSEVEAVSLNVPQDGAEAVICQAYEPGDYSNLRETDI
T1 sequence (P43140 whole entry): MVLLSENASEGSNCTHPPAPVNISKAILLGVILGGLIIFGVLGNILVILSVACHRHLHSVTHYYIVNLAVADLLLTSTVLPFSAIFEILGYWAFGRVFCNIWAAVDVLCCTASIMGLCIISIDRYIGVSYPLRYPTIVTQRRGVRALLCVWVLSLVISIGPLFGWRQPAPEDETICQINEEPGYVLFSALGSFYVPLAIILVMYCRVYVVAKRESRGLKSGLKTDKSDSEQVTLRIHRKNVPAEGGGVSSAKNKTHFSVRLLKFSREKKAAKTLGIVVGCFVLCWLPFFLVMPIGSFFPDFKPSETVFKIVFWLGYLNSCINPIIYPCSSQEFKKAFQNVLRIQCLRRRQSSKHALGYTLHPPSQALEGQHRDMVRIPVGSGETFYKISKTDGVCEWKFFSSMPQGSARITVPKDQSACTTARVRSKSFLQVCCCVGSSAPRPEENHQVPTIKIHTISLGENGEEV
Procedure, shortened: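 Brain cortex homogenized in 50 mM Tris-HCl pH 7.2, spun twice at 50,000 g, resuspended in Tris-HCl pH 7.4. 0.4 nM [3H]prazosin final, 10 mg fresh tissue, 30 min at 25 °C. Nonspecific binding with phentolamine. GF/B filtration. Ki by Cheng-Prusoff from six-point triplicate curves.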

[3] = biological target: T2, Adrenergic receptor alpha-2 (Rattus norvegicus, UniProt P22086+P19328+P22909); experiment: Displacement of [3H]yohimbine from rat brain cortex adrenergic alpha2 receptor after 30 mins by liquid scintillation counting
T2 sequence (P22086 whole entry): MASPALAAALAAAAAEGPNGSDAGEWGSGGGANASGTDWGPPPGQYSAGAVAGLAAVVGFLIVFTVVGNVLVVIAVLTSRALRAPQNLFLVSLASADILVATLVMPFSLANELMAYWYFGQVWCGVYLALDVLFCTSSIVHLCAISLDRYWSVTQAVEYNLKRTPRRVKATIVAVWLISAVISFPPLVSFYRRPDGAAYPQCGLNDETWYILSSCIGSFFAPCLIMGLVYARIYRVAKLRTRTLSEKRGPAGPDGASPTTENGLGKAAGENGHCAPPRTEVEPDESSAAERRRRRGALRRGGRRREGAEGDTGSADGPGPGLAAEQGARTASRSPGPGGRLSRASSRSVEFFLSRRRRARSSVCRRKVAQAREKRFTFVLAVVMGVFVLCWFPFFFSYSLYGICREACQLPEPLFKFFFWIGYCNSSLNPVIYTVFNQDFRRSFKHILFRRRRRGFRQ
T2 sequence (P19328 whole entry): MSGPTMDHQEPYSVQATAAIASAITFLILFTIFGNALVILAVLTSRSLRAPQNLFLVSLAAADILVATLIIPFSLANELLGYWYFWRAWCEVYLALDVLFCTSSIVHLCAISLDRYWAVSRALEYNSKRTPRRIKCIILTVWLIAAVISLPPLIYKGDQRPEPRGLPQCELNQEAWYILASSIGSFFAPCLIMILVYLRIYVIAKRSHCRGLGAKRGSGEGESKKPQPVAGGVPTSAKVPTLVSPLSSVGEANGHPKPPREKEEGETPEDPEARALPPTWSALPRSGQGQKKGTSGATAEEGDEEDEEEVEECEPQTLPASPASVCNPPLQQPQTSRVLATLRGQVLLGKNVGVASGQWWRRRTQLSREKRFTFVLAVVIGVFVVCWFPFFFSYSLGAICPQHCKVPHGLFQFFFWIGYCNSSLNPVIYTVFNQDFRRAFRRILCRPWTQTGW
T2 sequence (P22909 whole entry): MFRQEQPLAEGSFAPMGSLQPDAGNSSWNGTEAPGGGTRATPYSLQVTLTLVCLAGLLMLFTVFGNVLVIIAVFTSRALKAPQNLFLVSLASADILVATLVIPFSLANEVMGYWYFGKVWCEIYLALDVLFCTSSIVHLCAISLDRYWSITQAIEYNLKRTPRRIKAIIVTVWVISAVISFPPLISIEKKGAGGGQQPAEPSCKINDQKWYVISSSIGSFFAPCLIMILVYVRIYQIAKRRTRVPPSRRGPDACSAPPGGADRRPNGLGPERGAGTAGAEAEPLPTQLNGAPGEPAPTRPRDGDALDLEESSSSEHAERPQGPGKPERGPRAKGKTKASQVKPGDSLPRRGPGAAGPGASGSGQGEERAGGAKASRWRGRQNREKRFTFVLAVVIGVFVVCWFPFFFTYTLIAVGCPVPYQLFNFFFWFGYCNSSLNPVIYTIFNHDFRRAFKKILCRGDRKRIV
Procedure, shortened: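 Cortex homogenized in 5 mM Tris-HCl, 5 mM EDTA pH 7.3, spun three times at 50,000 g, resuspended in 50 mM Tris-HCl, 0.5 mM EDTA pH 7.5. [3H]yohimbine 1 nM final, 10 mg fresh tissue, 30 min at 25 °C. Phentolamine defined nonspecific binding. Ki by Cheng-Prusoff.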

[4] = biological target: 5-hydroxytryptamine receptor 2A (Rattus norvegicus) (UniProt P14842); experiment: Displacement of [3H]ketanserin from Sprague-Dawley rat brain cortex serotonin 5-HT2A receptor at 0.001 uM after 15 mins by liquid scintillation counting
[5] = biological target: 5-hydroxytryptamine receptor 2A (Rattus norvegicus) (UniProt P14842); experiment: Displacement of [3H]ketanserin from Sprague-Dawley rat brain cortex serotonin 5-HT2A receptor at 0.00001 uM after 15 mins by liquid scintillation counting

5-hydroxytryptamine receptor 2A (Rattus norvegicus), sequence (P14842 whole entry): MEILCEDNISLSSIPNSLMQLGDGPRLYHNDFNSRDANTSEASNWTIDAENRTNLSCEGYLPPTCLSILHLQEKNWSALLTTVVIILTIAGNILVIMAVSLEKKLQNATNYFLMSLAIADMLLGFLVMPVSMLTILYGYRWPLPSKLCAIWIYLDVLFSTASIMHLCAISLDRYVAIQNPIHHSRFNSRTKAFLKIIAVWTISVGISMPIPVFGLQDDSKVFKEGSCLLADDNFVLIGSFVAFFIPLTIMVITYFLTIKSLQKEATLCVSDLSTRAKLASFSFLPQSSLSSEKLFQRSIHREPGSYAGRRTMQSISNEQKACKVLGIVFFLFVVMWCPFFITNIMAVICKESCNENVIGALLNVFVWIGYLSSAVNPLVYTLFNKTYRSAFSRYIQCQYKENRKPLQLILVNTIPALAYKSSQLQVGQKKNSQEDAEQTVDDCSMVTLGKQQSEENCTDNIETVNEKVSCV

- inhibition [1]: 45.3%
- Ki [2]: 174 nM
- Ki [3]: 1360 nM
- inhibition [4]: 95.1%
- inhibition [5]: 68.8%
Structure (SMILES): N#C/N=C(\NCCCN1CCN(c2cccc(Cl)c2)CC1)c1ccccn1

From ChEMBL document CHEMBL1926621, “New potent 5-HT(2A) receptor ligands containing an N'-cyanopicolinamidine nucleus: Synthesis and in vitro pharmacological evaluation” (Eur J Med Chem, 2012)
